pEC50, pIC50: −log10 of the molar value.
Legend:
CCRF-CEM [1] = test: Growth inhibition against Human leukemic cell line(CCRF-CEM) during continuous exposure
FaDu [2] = test: Protection against the growth inhibition against Human squamous cell line(Fadu); format: functional; set-up: scale not given: the % may be the effect or the level left
A253 cell line = test: Growth inhibition against Human squamous cell line(A 253); format: functional, cell-based
In short: (§1)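 Continuous drug exposure growth assay. CCRF-CEM and its MTX-resistant subline R30dm (1% of parental FPGS activity) cultured as previously reported; A253 and FaDu squamous carcinoma monolayers subcultured in RPMI 1640/10% fetal calf serum. EC50 read visually from plots of percent control growth against log drug concentration. Averages ± range for n = 2, ± SD for n ≥ 3.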

FaDu [3] = test: Protection by 40 uM against the Growth inhibition against Human squamous cell line(Fadu), in the presence of 40 uM thymidine; format: functional; set-up: scale not given: the % may be the effect or the level left
FaDu [4] = test: Protection by 50 uM+40 uM against Growth inhibition against Human squamous cell line(Fadu), in the presence of 50 uM hypoxanthine +40 uM thymidine; format: functional; set-up: scale not given: the % may be the effect or the level left
FaDu [5] = test: Protection by 50 uM against the Growth inhibition against Human squamous cell line(Fadu); format: functional; set-up: scale not given: the % may be the effect or the level left
FaDu [6] = test: Protection by 10 uM LV against the growth inhibition against Human squamous cell line(Fadu); format: functional; set-up: scale not given: the % may be the effect or the level left
Dihydrofolate reductase [7] = biological target: Dihydrofolate reductase (Lactobacillus casei, UniProt P00381); test: Inhibitory activity against dihydro folate reductase from Lactobacillus casei; set-up: species or system Lacticaseibacillus casei
Chain of Dihydrofolate reductase (Lactobacillus casei, UniProt P00381) (P00381 whole entry): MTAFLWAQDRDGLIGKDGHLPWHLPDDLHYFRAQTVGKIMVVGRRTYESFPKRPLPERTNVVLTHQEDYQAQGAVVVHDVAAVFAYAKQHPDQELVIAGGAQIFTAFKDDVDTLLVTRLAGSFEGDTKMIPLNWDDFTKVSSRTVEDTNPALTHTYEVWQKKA

CCRF-CEM [8] = test: Growth inhibition against Human leukemic cell line(CCRF-CEM); format: functional, cell-based
In short: as §1

Thymidylate synthase [9] = biological target: T1, Thymidylate synthase (Lactobacillus casei, UniProt P00469); test: Inhibitory activity against thymidylate Synthase from Lactobacillus casei; set-up: species or system Lacticaseibacillus casei
T1 sequence (P00469 whole entry): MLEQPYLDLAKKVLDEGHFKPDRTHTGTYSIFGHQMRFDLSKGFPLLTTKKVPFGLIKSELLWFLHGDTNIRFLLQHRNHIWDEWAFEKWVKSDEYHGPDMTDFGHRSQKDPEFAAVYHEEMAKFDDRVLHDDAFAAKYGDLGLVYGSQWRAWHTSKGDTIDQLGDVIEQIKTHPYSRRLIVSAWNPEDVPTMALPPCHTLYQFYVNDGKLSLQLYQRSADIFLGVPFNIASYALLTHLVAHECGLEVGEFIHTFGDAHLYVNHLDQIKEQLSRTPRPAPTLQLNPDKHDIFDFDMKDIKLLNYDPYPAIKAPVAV

CCRF-CEM [10] = test: Growth inhibition against Human leukemic cell line (Methotrexate resistant CCRF-CEM); format: functional, cell-based
In short: as §1

FaDu [11] = test: Growth inhibition against Human squamous cell line(Fadu); format: functional, cell-based
In short: as §1

Dihydrofolate reductase [12] = biological target: T2, Dihydrofolate reductase (Homo sapiens, UniProt P00374); test: Inhibitory activity against dihydro folate reductase from human recombinant sources
T2 sequence (P00374 whole entry): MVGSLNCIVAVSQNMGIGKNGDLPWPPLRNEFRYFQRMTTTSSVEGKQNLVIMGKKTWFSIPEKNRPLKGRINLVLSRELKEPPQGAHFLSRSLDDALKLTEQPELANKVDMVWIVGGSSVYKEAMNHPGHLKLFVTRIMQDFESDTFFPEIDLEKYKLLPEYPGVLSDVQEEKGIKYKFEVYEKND

Dihydrofolate reductase [13] = biological target: T2, Dihydrofolate reductase; test: Inhibitory activity against dihydro folate reductase from human CCRF-CEM leukemic cell line
Thymidylate synthase [14] = biological target: Thymidylate synthase (Homo sapiens, UniProt P04818); test: Inhibitory activity against thymidylate Synthase from human recombinant sources
Chain of Thymidylate synthase (Homo sapiens, UniProt P04818) (P04818 whole entry): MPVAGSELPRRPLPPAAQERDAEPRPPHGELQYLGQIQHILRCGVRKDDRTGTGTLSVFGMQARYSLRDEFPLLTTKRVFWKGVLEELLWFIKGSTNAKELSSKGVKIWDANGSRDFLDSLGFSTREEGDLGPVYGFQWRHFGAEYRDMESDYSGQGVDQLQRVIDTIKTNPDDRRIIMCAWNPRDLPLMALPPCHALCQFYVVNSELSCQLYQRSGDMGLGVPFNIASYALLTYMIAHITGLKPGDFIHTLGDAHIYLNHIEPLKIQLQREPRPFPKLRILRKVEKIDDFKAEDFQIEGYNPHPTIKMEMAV

| Compound | pEC50 (CCRF-CEM [1]) | Control (FaDu [2]) [%] | pEC50 (A253 cell line) | Control (FaDu [3]) [%] | Control (FaDu [4]) [%] | Control (FaDu [5]) [%] | Control (FaDu [6]) [%] | pIC50 (Dihydrofolate reductase [7]) | pEC50 (CCRF-CEM [8]) | pIC50 (Thymidylate synthase [9]) | pEC50 (CCRF-CEM [10]) | pEC50 (FaDu [11]) | pIC50 (Dihydrofolate reductase [12]) | pIC50 (Dihydrofolate reductase [13]) | pIC50 (Thymidylate synthase [14]) |
| --- | --- | --- | --- | --- | --- | --- | --- | --- | --- | --- | --- | --- | --- | --- | --- |
| C#CCN(Cc1ccc2[nH]c(N)nc(=O)c2c1)c1ccc(C(=O)NC(CCC(=O)O)C(=O)O)cc1 (centres undefined) | 6.14 | – | – | – | – | – | – | – | – | – | – | – | – | – | – |
| CN(Cc1cnc2nc(N)nc(N)c2n1)c1ccc(C(=O)N[C@@H](CCC(=O)O)C(=O)O)cc1 [METHOTREXATE] | – | 2 | 7.89 | 11 | 95 | 18 | 114 | – | – | – | – | – | – | – | – |
| CC1=C(Sc2ccc(C(=O)NC(CCC(=O)O)C(=O)O)cc2)C2C(=O)NC(N)=NC2N1 (centres undefined) | – | 5 | 5.52 | 83 | 78 | 4 | 7 | 5.66 | 6.35 | 7.68 | 6.09 | 6.28 | 5.66 | 6.91 | – |
| CC1=C(Sc2ccncc2)C2C(=O)NC(N)=NC2N1 (centres undefined) | – | – | – | – | – | – | – | < 4.16 | – | 4.00 | – | – | < 4.16 | – | 6.47 |

— ChEMBL document CHEMBL1128698, “5-Arylthio-substituted 2-amino-4-oxo-6-methylpyrrolo[2,3-d]pyrimidine antifolates as thymidylate synthase inhibitors and antitumor agents” (J Med Chem, 1995)
